Values after ≈ are worked out from the molar mass of the structure shown.
Columns and labels:
Trypanosoma cruzi = test: WHO-TDR: Chagas disease; format: functional, organism-based, Homo sapiens; conditions: MRC5
Procedure, shortened: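 Intracellular amastigotes of the Trypanosoma cruzi Tulahuen CL2 beta-galactosidase strain, grown in MRC-5SV2 human lung fibroblast host cells, were tested in a whole-organism screen. The compounds came from a 10,000-member diverse Life Chemicals library that had been filtered for drug-likeness and reactive groups. Previously published standard procedures were followed, with a reference drug as positive control, and potency is reported as IC50.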

Brugia malayi = test: WHO-TDR: Lymphatic Filariasis; format: functional; parameters: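 tested at 10 µM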
Procedure, shortened: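 A diverse library of 10,000 compounds from Life Chemicals was screened against Brugia malayi microfilariae in a whole-organism assay. The library had been filtered for drug-likeness and reactive groups. Activity is given as percent inhibition and as IC50.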

Schistosoma mansoni = test: WHO-TDR: Schistosomiasis; format: functional; parameters: concentration or dose not given beside the values
Procedure, shortened: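 A diverse library of 10,000 compounds from Life Chemicals, filtered for drug-likeness and reactive groups, was screened against whole larval and/or adult Schistosoma mansoni worms of the Puerto Rican strain. Previously published standard procedures were followed, with a reference drug as positive control. Activity is given as percent inhibition and as IC50.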

Plasmodium falciparum K1 = test: WHO-TDR: Malaria; format: functional, organism-based, Homo sapiens; conditions: Erythrocyte
Procedure, shortened: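 Life Chemicals supplied the diverse library of 10,000 compounds, which had been filtered for drug-likeness and reactive groups. Each was screened against the K1 strain of Plasmodium falciparum at its intra-erythrocytic stage in human red blood cells, using previously published standard procedures and a reference drug as positive control. The table reports IC50 for antiplasmodial potency.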

Leishmania infantum = test: WHO-TDR: Leishmaniasis; format: functional, organism-based, Mus musculus; conditions: Macrophage
Procedure, shortened: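 IC50 values describe antiparasitic potency in this whole-organism screen. Leishmania infantum MHOM/MA(BE)/67 amastigotes were tested inside murine peritoneal macrophages against a 10,000-compound diverse Life Chemicals library. A reference drug served as positive control.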

[1] = WHO-TDR: Cytotoxicity; format: toxicity, cell-based; conditions: human, MRC5 cells
Onchocerca ochengi = test: WHO-TDR: Onchocerciasis; format: functional; parameters: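 at 12.5 µM on microfilariae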
Procedure, shortened: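 A diverse library of 10,000 compounds from Life Chemicals, filtered for drug-likeness and reactive groups, was screened against whole microfilariae of Onchocerca ochengi or Onchocerca lienalis. These animal pathogens served as stand-ins for the human parasite. Activity is given as percent inhibition and as IC50.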

[2] = system: Trypanosoma brucei brucei; test: WHO-TDR: Human African Trypanosomiasis (HAT); format: functional, organism-based; conditions: Squib-427
Procedure, shortened: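 Following previously published standard procedures, with reference drugs as positive controls, a whole-organism assay was run against bloodstream-form Trypanosoma brucei, Squib 427 strain. The compounds, 10,000 in all, came from a diverse Life Chemicals library filtered for drug-likeness and reactive groups. Reported values are IC50 for antiparasitic potency.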

Structure (SMILES)	IC50 (Trypanosoma cruzi)	% Inhibition (Brugia malayi)	% Inhibition (Schistosoma mansoni)	IC50 (Plasmodium falciparum K1)	IC50 (Leishmania infantum)	IC50 [1]	% Inhibition (Onchocerca ochengi)	IC50 [2]
Cc1ccnc(Nc2ccc(NCCNC(=O)c3cccc(C(F)(F)F)c3)nn2)c1	> 12.5 µg/mL	0%	0%	1.48 µg/mL (≈ 3.56 µM)	> 12.5 µg/mL	9.41 µg/mL (≈ 22.6 µM)	100%	> 12.5 µg/mL
O=C(Nc1ccc(OC(F)(F)F)cc1)c1csc(NS(=O)(=O)c2cccs2)n1	> 13.5 µg/mL	20%	0%	> 13.5 µg/mL	> 13.5 µg/mL	> 13.5 µg/mL	100%	> 13.5 µg/mL
O=C(NCCNc1ccc(Nc2ccccn2)nn1)c1ccc(F)cc1	> 10.6 µg/mL	0%	0%	4.32 µg/mL (≈ 12.3 µM)	> 10.6 µg/mL	> 10.6 µg/mL	100%	> 10.6 µg/mL
O=C(CCCn1nc(-c2ccc(F)cc2)ccc1=O)Nc1ccc(C(F)(F)F)cc1	> 12.6 µg/mL	0%	0%	> 12.6 µg/mL	> 12.6 µg/mL	> 12.6 µg/mL	100%	> 12.6 µg/mL
O=C(NCCNc1ccc(Nc2ccccn2)nn1)Nc1ccc(F)cc1	> 11 µg/mL	0%	0%	> 11 µg/mL	> 11 µg/mL	> 11 µg/mL	100%	3.66 µg/mL (≈ 9.95 µM)
O=S(=O)(CCCOc1ccc(F)cc1)NC1CCN(Cc2ccccc2)CC1	> 12.2 µg/mL	0%	50%	> 12.2 µg/mL	> 12.2 µg/mL	> 12.2 µg/mL	100%	3.86 µg/mL (≈ 9.49 µM)
CCn1ccc(C(=O)Nc2nc(C(C)(C)C)cs2)n1	> 8.35 µg/mL	0%	16.7%	> 8.35 µg/mL	> 8.35 µg/mL	> 8.35 µg/mL	100%	> 8.35 µg/mL
NC(=O)Cc1csc(SCC(=O)c2ccccc2)n1	> 8.77 µg/mL	0%	16.7%	> 8.77 µg/mL	0.284 µg/mL (≈ 0.971 µM)	> 8.77 µg/mL	0%	> 8.77 µg/mL
O=C(Cc1csc(NC(=O)c2ccc[nH]c2=O)n1)Nc1ccc2c(c1)OCCO2	> 12.4 µg/mL	20%	100%	> 12.4 µg/mL	> 12.4 µg/mL	> 12.4 µg/mL	0%	> 12.4 µg/mL
CCc1ccc(C(=O)NCCNc2ccc(Nc3cccc(C)n3)nn2)cc1	> 11.3 µg/mL	0%	0%	3.3 µg/mL (≈ 8.76 µM)	> 11.3 µg/mL	6.22 µg/mL (≈ 16.5 µM)	100%	> 11.3 µg/mL
O=S(=O)(c1ccc(Cl)s1)N1CCN(c2ccc(-c3ccccn3)nn2)CC1	0.438 µg/mL (≈ 1.04 µM)	0%	0%	> 12.7 µg/mL	> 12.7 µg/mL	> 12.7 µg/mL	0%	> 12.7 µg/mL
O=S(=O)(c1ccc2ccccc2c1)N1CCN(c2ccc(Nc3cccnc3)nn2)CC1	> 13.4 µg/mL	0%	0%	> 13.4 µg/mL	0.434 µg/mL (≈ 0.972 µM)	> 13.4 µg/mL	0%	> 13.4 µg/mL
O=C(NCCNc1ccc(Nc2ccccn2)nn1)c1cccc(C(F)(F)F)c1	> 12.1 µg/mL	50%	0%	5.09 µg/mL (≈ 12.6 µM)	> 12.1 µg/mL	10.1 µg/mL (≈ 25 µM)	100%	6.4 µg/mL (≈ 15.9 µM)

Source: ChEMBL document CHEMBL2093137, “WHO-TDR NTD Screening”
